In publication PMC5599134 (Structure (London, England : 1993), 2017):
Ends that are not written are not given here.

Experiments:
[1] = molecular target: T1, ANK17 domain of DHHC17 (Homo sapiens, UniProt Q8IUH5); assay: ITC titration of ANK17-WT with Snap25b species; type: binding; details: for effect of alanine mutation in Snap25b on binding to ANK17 (in words): ITC, ANK17-WT titrated into Snap25b mutants, 25°C, 1X PBS 1 mM DTT
T1 sequence (Q8IUH5 50-288): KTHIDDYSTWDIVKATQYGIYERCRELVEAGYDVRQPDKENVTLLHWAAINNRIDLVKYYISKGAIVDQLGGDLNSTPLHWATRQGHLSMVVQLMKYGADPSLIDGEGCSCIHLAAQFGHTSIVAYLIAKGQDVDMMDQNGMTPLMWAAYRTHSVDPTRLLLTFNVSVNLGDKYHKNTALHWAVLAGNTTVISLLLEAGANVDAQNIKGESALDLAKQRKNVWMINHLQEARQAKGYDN

[2] = molecular target: Snap25b_(111–120) peptide (human); assay: ITC
[3] = molecular target: Snap25b-C4A (cysteine-less mutant), full length (human) (UniProt P60880); assay: ITC
[4] = tested on: Snap25b-WT; assay: Co2+ affinity pull-down of GFP-Snap25b-WT by DHHC17 mutants in HEK-293T cells; type: cell-based, human; details: 24 h co-transfection, Co2+ (Talon) pull down, gel-densitometry
[5] = tested on: Snap25b; type: cell-based, human; details: HEK-293T, 100 μM 17-ODYA, 4 h, 37°C; Rhodamine-azide click; n=3
Outline: (§1)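 HEK-293T cells (DMEM, 10% FBS, 37°C, 5% CO2) co-transfected with 2 μg GFP-DHHC17 (wild type or mutants) and 0.5 μg EGFP-Snap25b, cysteine-less C4A or empty vector, using PEI-max. At 24 h, cells given serum-free DMEM with 100 μM 17-ODYA for 4 h at 37°C, then lysed in dodecylmaltoside buffer. Click reaction with rhodamine azide/CuSO4/TCEP/TBTA for 1 h at room temperature. In-gel rhodamine fluorescence; anti-GFP and anti-Snap25b blots; bands quantitated.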

[6] = tested on: Snap25b-WT; assay: In vitro palmitate transfer from NBD-palmitoyl-CoA to Snap25b; type: biochemical, human; details: both in absence and presence of purified Snap25b-WT
[7] = tested on: DHHC17; assay: Autoacylation of DHHC17 in 17-ODYA metabolic labeling; type: cell-based, human; details: HEK-293T, click chemistry
Outline: as §1

[8] = molecular target: Snap25b (Synaptosomal-associated protein 25), wild type, full length (human) (UniProt P60880); assay: ITC
[9] = tested on: wild-type Htt; assay: ITC titration of ANK17-W130A into MBP-Htt1–548; type: binding; details: titrated into MBP-Htt1–548, 25°C, 1X PBS 1 mM DTT
[10] = tested on: Snap25b-WT; assay: ITC titration of ANK17 mutants into full-length Snap25b-WT; type: binding, human; details: ANK17 mutants titrated into Snap25b-WT, 25°C, 1X PBS 1 mM DTT
[11] = tested on: Snap25b; details: palmitoylated enzyme intermediate; ref Greaves et al., 2017; cited from earlier work
[12] = Size exclusion chromatography; type: physicochemical; details: Superdex-200
Outline: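 His-tagged protein expressed in E. coli BL21(DE3)-Gold and Ni-NTA purified. Spun at 21000 × g for 20 min at 4°C, then about 200 μL injected onto Superdex-200. Column buffer was 50mM Tris-HCl, 50mM NaCl, 5% glycerol, 1mM DTT for crystallization, or 1X PBS pH 7.4 with 1 mM DTT for ITC. Peak fractions pooled.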

Molecule: V113A: Snap25b alanine mutant V113A (GFP fusion in pull-down)
- effect of alanine mutation in Snap25b on binding to ANK17 (in words) [1]: followed by the V113A and Q116A

Molecule: ankyrin repeat domain of Human DHHC17 (ANK17), wild type (domain or fragment)
- Kd [2]: 11 µM
- Kd [3]: 3 µM

Molecule: N100A: full length DHHC17 mutant N100A (GFP fusion)
- amount of Snap25b pulled down by DHHC17 mutant (in words) [4]: largest decrease in affinity
- S-acylation (palmitate transfer) of Snap25b (in words) [5]: severely reduced levels of palmitoylation

Molecule: DHHC17: full length human DHHC17 palmitoyltransferase (NP_056151)
- autopalmitoylation with or without Snap25b (in words) [6]: does not appear to get autopalmitoylated to appreciable levels
- S-acylation (palmitate transfer) of Snap25b (in words) [5]: readily transfers palmitate to Snap25b
- autoacylation (in words) [7]: did not detect any autoacylation

Molecule: GVVASQPARV [Snap25b111–120]
- Kd [1]: ~11 µM

Molecule: P117A: Snap25b alanine mutant P117A (GFP fusion in pull-down)
- effect of alanine mutation in Snap25b on binding to ANK17 (in words) [1]: largest reduction in binding affinity
- effect of alanine mutation in Snap25b on binding to ANK17 (in words) ([1]; listed as Snap25b-P117A): showed only marginal heat of binding and we could not obtain any fitting of the integrated heats

Molecule: mutation to phenylalanine: full length DHHC17 with W130 mutated to phenylalanine
- S-acylation (palmitate transfer) of Snap25b (in words) [5]: loss of function of W130A can be recovered

Molecule: ANK17-Y67A (domain or fragment)
- fold reduction of affinity against ANK17-WT [8]: 5 fold

Molecule: W130A: full length DHHC17 mutant W130A (GFP fusion)
- amount of Snap25b pulled down by DHHC17 mutant (in words) [4]: largest decrease in affinity
- S-acylation (palmitate transfer) of Snap25b (in words) [5]: severely reduced levels of palmitoylation

B1: ANK17-W130A: ANK17 with alanine substitution at position W130 (protein, UniProt Q8IUH5 50-288, looked up, variant W130A)
chain: KTHIDDYSTWDIVKATQYGIYERCRELVEAGYDVRQPDKENVTLLHWAAINNRIDLVKYYISKGAIVDQLGGDLNSTPLHAATRQGHLSMVVQLMKYGADPSLIDGEGCSCIHLAAQFGHTSIVAYLIAKGQDVDMMDQNGMTPLMWAAYRTHSVDPTRLLLTFNVSVNLGDKYHKNTALHWAVLAGNTTVISLLLEAGANVDAQNIKGESALDLAKQRKNVWMINHLQEARQAKGYDN
modifications: ankyrin repeat domain
- binding of ANK17 mutant to wild-type Htt (in words) [9]: no discernible signs of binding to wild-type Htt
- effect of alanine mutation in ANK17 on binding to full-length Snap25b (in words) [10]: showed only heat of dilution

B2: DHHC17-C467S: mutation of the cysteine of DHHC domain to serine (protein, UniProt Q8IUH5 1-632, looked up, variant C467S)
Palmitoyltransferase ZDHHC17: MQREEGFNTKMADGPDEYDTEAGCVPLLHPEEIKPQSHYNHGYGEPLGRKTHIDDYSTWDIVKATQYGIYERCRELVEAGYDVRQPDKENVTLLHWAAINNRIDLVKYYISKGAIVDQLGGDLNSTPLHWATRQGHLSMVVQLMKYGADPSLIDGEGCSCIHLAAQFGHTSIVAYLIAKGQDVDMMDQNGMTPLMWAAYRTHSVDPTRLLLTFNVSVNLGDKYHKNTALHWAVLAGNTTVISLLLEAGANVDAQNIKGESALDLAKQRKNVWMINHLQEARQAKGYDNPSFLRKLKADKEFRQKVMLGTPFLVIWLVGFIADLNIDSWLIKGLMYGGVWATVQFLSKSFFDHSMHSALPLGIYLATKFWMYVTWFFWFWNDLNFLFIHLPFLANSVALFYNFGKSWKSDPGIIKATEEQKKKTIVELAETGSLDLSIFCSTCLIRKPVRSKHCGVCNRCIAKFDHHSPWVGNCVGAGNHRYFMGYLFFLLFMICWMIYGCISYWGLHCETTYTKDGFWTYITQIATCSPWMFWMFLNSVFHFMWVAVLLMCQMYQISCLGITTNERMNARRYKHFKVTTTSIESPFNHGCVRNIIDFFEFRCCGLFRPVIVDWTRQYTIEYDQISGSGYQLV
- S-acylation (palmitate transfer) of Snap25b (in words) [5]: does not show any appreciable transfer

B3: DHHC15: DHHC15 palmitoyl transferase (NM_144969), comparison enzyme (protein, UniProt Q96MV8 1-337, looked up)
Palmitoyltransferase ZDHHC15: MRRGWKMALSGGLRCCRRVLSWVPVLVIVLVVLWSYYAYVFELCLVTVLSPAEKVIYLILYHAIFVFFTWTYWKSIFTLPQQPNQKFHLSYTDKERYENEERPEVQKQMLVDMAKKLPVYTRTGSGAVRFCDRCHLIKPDRCHHCSVCAMCVLKMDHHCPWVNNCIGFSNYKFFLQFLAYSVLYCLYIATTVFSYFIKYWRGELPSVRSKFHVLFLLFVACMFFVSLVILFGYHCWLVSRNKTTLEAFCTPVFTSGPEKNGFNLGFIKNIQQVFGDKKKFWLIPIGSSPGDGHSFPMRSMNESQNPLLANEETWEDNEDDNQDYPEGSSSLAVETET
modifications: 10xHis tag
- palmitate transfer to Snap25b (in words) [11]: capable of transferring palmitate to a protein substrate such as Snap25b

B4: ANK17: cytoplasmic ankyrin repeat domain of human DHHC17, residues K50 to D288 (protein, UniProt Q8IUH5 50-288, looked up, fragment)
chain: KTHIDDYSTWDIVKATQYGIYERCRELVEAGYDVRQPDKENVTLLHWAAINNRIDLVKYYISKGAIVDQLGGDLNSTPLHWATRQGHLSMVVQLMKYGADPSLIDGEGCSCIHLAAQFGHTSIVAYLIAKGQDVDMMDQNGMTPLMWAAYRTHSVDPTRLLLTFNVSVNLGDKYHKNTALHWAVLAGNTTVISLLLEAGANVDAQNIKGESALDLAKQRKNVWMINHLQEARQAKGYDN
modifications: ankyrin repeat domain
- size exclusion peak homogeneity (in words) [12]: homogenous and monodisperse peaks
